ChEMBL document CHEMBL1145798, “Deoxyribonucleoside 2'- or 3'-mixed disulfides: prodrugs to target ribonucleotide reductase and/or to inhibit HIV reverse transcription” (J Med Chem, 2003)
Calls of active or inactive are those of the source. No cut-off for these calls is given here.

Key:
[1] = system: Human immunodeficiency virus 1; assay: Inhibitory activity against HIV-1 strain (HTLV IIIB) in MT-4 cell line; type: functional; settings: Human immunodeficiency virus 1, MT4; read-out: ED50 (the source's name)
[2] = system: Human immunodeficiency virus 2; assay: Effective concentration against cytopathicity of HIV-2 strain (ROD) in CEM cell line; type: functional, organism-based; settings: Human immunodeficiency virus 2, CCRF-CEM
How it was run: (§1)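 HIV-1 or HIV-2 (ROD) infected CEM cell cultures. EC50 is the compound concentration that protects cells against virus-induced cytopathicity by 50%.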

[3] = system: CCRF-CEM; assay: Cytotoxicity was determined towards CEM/SS cells using MTT assay; type: functional; settings: Homo sapiens
How it was run: (§2)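 Cytotoxicity in CEM/SS cells measured by MTT read-out, reported as CC50.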

[4] = system: Human immunodeficiency virus 1; assay: Effective concentration against cytopathicity of HIV-1 strain (HTLV IIIB) in CEM cell line; type: functional, organism-based; settings: Human immunodeficiency virus 1, CCRF-CEM; how it was run: as §1
[5] = system: CCRF-CEM; assay: Concentration required to lower intracellular dATP levels in CEM/SS cells; type: functional, Homo sapiens
How it was run: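 CEM/SS cells exposed for 24 h at 37 °C across a dose range, then counted. dATP was measured in methanolic cell extracts by an enzymatic assay, elongation of radiolabeled oligonucleotide primers annealed to complementary templates, expressed per million viable cells. IC(dATP-50) is the concentration that depletes intracellular dATP by 50%. Mean ± SD of at least two independent experiments.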

[6] = system: L1210; assay: Antiproliferative activity was determined against murine leukemia cells (L1210); type: functional, cell-based; settings: Mus musculus
How it was run: (§3)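 Cytostatic assay on proliferating cell cultures (human CEM, Molt4/C8; murine L1210, FM3A). IC50 is the compound concentration that inhibits cell proliferation by 50%.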

[7] = system: MOLT-4; assay: Antiproliferative activity was determined against human T-lymphocyte cells -Molt4/C8; type: functional, cell-based; how it was run: as §3
[8] = system: FM3A; assay: Antiproliferative activity was determined against murine mammary carcinoma cells (FM3A); type: functional, cell-based; settings: Mus musculus; how it was run: as §3
[9] = system: CCRF-CEM; assay: Antiproliferative activity was determined against human T-lymphocyte cells-CEM; type: functional, cell-based; how it was run: as §3
[10] = system: CCRF-CEM; assay: Cytotoxicity was determined towards CEM/SS cells (MTT); type: functional; settings: Homo sapiens; how it was run: as §2
[11] = system: MOLT-4 (Homo sapiens); assay: Antiproliferative activity was determined against human T-lymphocyte cells -Molt4/C8
[12] = system: FM3A (Mus musculus); assay: Antiproliferative activity was determined against murine mammary carcinoma cells (FM3A)
[13] = system: MT4; assay: Effective dose against HIV-1 strain (HTLV IIIB) in MT-4 cell line; Not active; type: functional, cell-based; settings: Homo sapiens
[14] = system: MT4; assay: Effective dose against HIV-1 strain (HTLV IIIB) in infected MT-4 cell line; type: functional; settings: Homo sapiens, read-out: ED50 (the source's name)
[15] = system: MT4; assay: Cytotoxicity towards infected MT-4 cell line; type: functional; settings: Homo sapiens, read-out: CD50 (the source's name)

SMILES | EC50 [1] [µM] | EC50 [2] [µM] | CC50 [3] [µM] | EC50 [4] [µM] | ICdATP-50 [5] [µM] | IC50 [6] [µM] | IC50 [7] [µM] | IC50 [8] [µM] | IC50 [9] [µM] | CC50 [10] [µM] | IC50 [11] [µM] | IC50 [12] [µM] | NA [13] | EC50 [14] [µM] | CC50 [15] [µM]
Nc1ccn([C@H]2C[C@H](S)[C@@H](CO)O2)c(=O)n1 | 20 |  |  |  |  |  |  |  |  |  |  |  |  |  | 
CSS[C@H]1C(O)[C@@H](CO)O[C@H]1n1ccc(N)nc1=O (stereo partly drawn) |  | > 65 | 330 | > 65 | 50 | 350 | 255 | > 650 | 82 |  |  |  |  |  | 
CCCSS[C@H]1C(O)[C@@H](CO)O[C@H]1n1ccc(N)nc1=O (stereo partly drawn) |  |  |  |  | 50 |  |  |  |  |  |  |  |  |  | 
CSS[C@H]1C(O)[C@@H](CO)O[C@H]1n1ccc(=O)[nH]c1=O (stereo partly drawn) |  | > 65 |  | > 65 |  | 320 | 220 | > 650 | 160 |  |  |  |  |  | 
C[C@H](Cn1cnc2c(N)ncnc21)OCP(=O)(O)O [TENOFOVIR ANHYDROUS] |  | 3 |  | 4.2 |  | > 350 | > 350 | > 350 | > 350 |  |  |  |  |  | 
CSS[C@H]1C[C@H](n2cc(C)c(=O)[nH]c2=O)O[C@@H]1CO |  | 37 |  | 10 |  | 37 | 25 | 280 | 155 | 120 |  |  |  |  | 
Cc1cn([C@H]2C[C@H](N=[N+]=[N-])[C@@H](CO)O2)c(=O)[nH]c1=O [ZIDOVUDINE] |  |  |  | 0.004 |  |  | > 375 |  | > 375 |  |  |  |  |  | 
Cc1cn([C@H]2C[C@H](S)[C@@H](CO)O2)c(=O)[nH]c1=O |  | > 390 |  | > 390 |  | > 770 |  |  | > 770 |  | > 770 | > 770 |  |  | 
Cc1cn([C@H]2C[C@H](SS[C@H]3C[C@H](n4cc(C)c(O)nc4=O)O[C@@H]3CO)[C@@H](CO)O2)c(=O)nc1O |  | 60 |  | 50 |  | > 390 | 325 | > 390 | > 390 |  |  |  | inactive | 16 | 34
Nc1ccn([C@@H]2O[C@H](CO)C(O)[C@@H]2S)c(=O)n1 (stereo partly drawn) |  | > 340 |  | > 340 |  | 670 | 650 | > 675 | 305 |  |  |  |  |  | 
